High-throughput results (PubChem)
ATG4B inh: ATG4B (human) cysteine protease inhibition; Q9Y4P1; ATG4B cleavage of LC3-PLA2, NBD-HPC fluorescence, 1 h; inhibition, % at 8.33 µM; 0.51% of 340,000 active; AID 504462; in the data active = inhibition above about 40%
Target sequence (Q9Y4P1 whole entry, looked up): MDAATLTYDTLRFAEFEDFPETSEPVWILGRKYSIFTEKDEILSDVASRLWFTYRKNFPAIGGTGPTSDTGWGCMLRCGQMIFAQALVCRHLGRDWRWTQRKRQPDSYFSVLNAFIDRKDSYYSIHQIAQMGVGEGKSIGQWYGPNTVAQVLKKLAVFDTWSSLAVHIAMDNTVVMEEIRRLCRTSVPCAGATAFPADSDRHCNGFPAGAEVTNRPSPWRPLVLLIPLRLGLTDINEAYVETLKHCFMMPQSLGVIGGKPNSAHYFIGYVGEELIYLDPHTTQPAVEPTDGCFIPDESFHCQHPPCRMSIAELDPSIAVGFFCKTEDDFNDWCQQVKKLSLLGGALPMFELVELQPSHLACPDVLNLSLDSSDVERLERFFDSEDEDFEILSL
CTSL1 counter: blocks F. hepatica cathepsin L1 in PFM18AAP counter-screen. recombinant F. hepatica cathepsin L1, Z-Leu-Arg-MCA fluorescence. inhibition, % at 5.96 µM. 0.49% of 300,000 active;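 active = inhibition above the mean of all tested compounds plus 3 SD, set per screening campaign, cut at about 17% in these data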
Diaphorase inh: inhibits diaphorase or chemically oxidizes, flagging diaphorase assay artifacts; diaphorase resazurin-to-resorufin fluorescence, NADH, 16 min; bacterial (C. kluyveri) enzyme, not human; inhibition, % at 20 µM; 0.69% of 190,000 active;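 active = primary screen inhibition at 20 µM above a set limit, cut at about 50% in these data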
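Assay system – diaphorase enzyme from Clostridium kluyveri · Amount – diaphorase 0.14 U/mL (working solution) · Times – reaction incubation of 16 min at room temperature · Controls – No-NADH positive control and DMSO neutral control · Signal – resorufin fluorescence 544/590 nm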
HKDC1 inh: blocks human hexokinase HKDC1 activity. Q2TB90. 0.16% of 340,000 active. AID 493160. recombinant HKDC1, G6PDH/diaphorase resazurin coupled fluorescence. inhibition, % at 20 µM;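 active = inhibition above about 35% when tested at 20 µM, limit read from the data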
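System: Recombinant HKDC1 hexokinase | Amount: HKDC1 at 5 µg/mL | Reagent: Glucose with 1 mM ATP | Doses: Single 20 µM dose | Incubation: Reaction time 90 min, room temperature, protected from light | Signal: Coupled resazurin fluorescence, excitation 525 nm, emission 613 nm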
Diaph act CS: counter-screen for diaphorase-based assays: diaphorase activators and chemical reducers; Diaphorase/resazurin coupled assay, resorufin fluorescence, 16 min; stronger effect = higher value; 1 = vehicle wells, 0 = NADH-free wells; activation factor at 20 µM; 0.005% of 190,000 active; AID 1229;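 active = diaphorase activity raised at least twofold by the compound at 20 µM; inactive = activation factor below 2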
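Measured by – red resorufin fluorescence at 544/590 nm excitation/emission · Test system – Clostridium kluyveri diaphorase, purified enzyme · Incubation – reaction time 16 min, room temperature · Buffer or medium – 50 mM HEPES pH 7.4 with 4.542 mM MgCl2, 0.005% Tween 20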
HKDC1 act conf: HKDC1 (human) activation, single-dose confirmed; AID 504708; 14% of 740 active; recombinant HKDC1, G6PDH/diaphorase resazurin fluorescence; stronger effect = lower value; shares compounds with HKDC1 inh; inhibition, % at 20 µM;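 active = inhibition at or below a set negative limit, negative inhibition meaning the enzyme was activated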
A number is an active result; - = inactive; . = no result shown; ! = a repeat was not active. Sampled rows, rich in hits. Any-hit rate of the full collection: about 1.4%.

SMILES	ATG4B inh	CTSL1 counter	Diaphorase inh	HKDC1 inh	Diaph act CS	HKDC1 act conf
O=c1nc(/C=C/c2cc([N+](=O)[O-])ccc2Cl)cc(C(F)(F)F)[nH]1	-	-	-	-	-	-
C=CCn1c(SCCN)nnc1-c1cccc(S(=O)(=O)N2CCOCC2)c1	-	.	.	-	.	.
COc1ccc(-c2noc(CCC(=O)N3CCN(c4ccccc4)CC3)n2)cc1	-	.	.	-	.	.
CN(C)CCN(C(=O)CCS(=O)(=O)c1ccccc1)c1nc2c(F)cccc2s1	-	-	.	-	.	.
O=C(CSc1nnc(CCCN2C(=O)c3cccc4cccc(c34)C2=O)n1-c1ccccc1)N1CCN(CCO)CC1	-	-	59	42	-	-
COc1ccc(N2C(=O)C(Cl)=C(Nc3ccccc3OC)C2=O)cc1	-	-	-	-	-	.
O=C(OCn1ncc(Cl)c(Cl)c1=O)c1ccc(C(F)(F)F)cc1	-	.	-	46	-	-
CCOC(=O)C1=C(Cc2ccc(F)cc2)C(=O)c2ccccc2C1=O	-	-	-	73	-	-
O=C(/C=C/Sc1ccccc1)c1ccccc1	-	-	-	36	-	-
CCCNC(=O)Cn1c(=O)/c(=C/c2ccc(-c3ccc([N+](=O)[O-])cc3)o2)s/c1=C\C(=O)C(C)(C)C	-	.	.	-	.	.
Cc1ccc(N(CC(=O)NCC2CCCO2)S(=O)(=O)c2ccc(Cl)cc2)cc1C (stereo not given)	-	-	.	-	.	.
O=C(CCl)N1CCN2C(=O)c3ccccc3C12c1ccc(Cl)cc1 (stereo not given)	-	-	-	-	-	-
COc1ccc(CN2C(=O)c3cccnc3C2O)cc1 (stereo not given)	-	-	-	41	-	-
Cc1cc(C)cc(OCC(=O)OCC(=O)NC2CC2)c1	-	.	.	-	.	.
CCOc1ccc(C(=O)NCc2ccc3c(c2)OCO3)cc1OCC	-	-	.	-	.	.
O=C(c1ccco1)N1CCCC(c2nc3c(nnn3Cc3c(Cl)cccc3Cl)c(=O)[nH]2)C1 (stereo not given)	-	-	.	-	.	.
COc1cc(/C=C2\SC(=Nc3ccc(Cl)c(C(=O)O)c3)NC2=O)c(Br)c(Br)c1O	-	.	.	40	.	-
CS(=O)(=O)c1ccc(C(=O)OCC(=O)NC(=O)Cc2ccccc2)cc1	-	-	.	-	.	-
Cc1ccc(NC(=O)C2CCCN(c3ncnc4c3nc3n4CCCCC3)C2)cc1Cl (stereo not given)	-	-	.	-	.	.
Cc1cc(C)c(OCC(O)CN2CCN(C(=O)c3ccccc3)CC2)c(C)c1 (stereo not given)	-	-	.	-	.	.
CCn1c(CN2CCOCC2)nnc1SCC(=O)Nc1ccc(C(C)=O)cc1	-	-	.	-	.	.
C[n+]1c2cc(N)ccc2cc2ccc(N)cc21	-	.	.	44!	.	-
O=C(C1CCCN(c2ncnc3c2nc2n3CCCCC2)C1)N1CCN(c2cccc(Cl)c2)CC1 (stereo not given)	-	-	.	-	.	.
COc1ccc(N=C2NN=C(c3ccc4c(c3)OCCO4)CS2)cc1	-	-	-	-	-	-33
CC(C)[C@H](NC(=O)[C@@H]1CSC2c3ccccc3C(=O)N21)C(=O)NCC1CCCO1 (stereo not given in full)	-	-	.	-	.	.
SMILES	ATG4B inh	CTSL1 counter	Diaphorase inh	HKDC1 inh	Diaph act CS	HKDC1 act conf
O=C1C2C3C=CC(O3)C2C(=O)N1Nc1ccccc1 (stereo not given)	-	.	.	-	.	.
Cc1ccc(NS(=O)(=O)c2cc(Br)cnc2N)c(Cl)c1	-	-	.	-	.	.
CCCCN(C(=O)c1[nH]c(C)c(C(=O)OCC)c1C)c1c(N)n(CCCC)c(=O)[nH]c1=O	-	-	.	-	.	.
CN(C)CCCN(C(=O)CCSc1ccccc1)c1nc2cc3c(cc2s1)OCO3	-	-	-	-	-	.
Cc1ccc(NC2c3ncccc3C(=O)N2c2ccccc2C)cc1C (stereo not given)	-	-	-	56	-	-
O=C1C(F)=CC(COC(c2ccccc2)(c2ccccc2)c2ccccc2)OC1n1cc(F)c(=O)[nH]c1=O (stereo not given)	-	.	.	40	.	-
COc1ccc(CNc2nc3ccc(C)cc3s2)c(OC)c1OC	-	-	.	-	.	.
O=C1CSC(=S)N1Nc1ccccc1	-	.	.	-	.	-
Oc1ccc(O)c(Cc2nc3ccccc3s2)c1	-	-	-	45	-	-
O=C1NC(=O)/C(=C/c2ccc(-c3cc(C(=O)O)ccc3Cl)o2)S1	-	-	.	-	.	.
COc1ccccc1NC(=S)NN=C(C)c1ccccn1	-	.	.	-	.	-61
CCOC(=O)C1=C(COC(=O)c2ccc(Br)c(S(=O)(=O)N3CCOCC3)c2)NC(=O)NC1C (stereo not given)	-	.	.	-	.	.
CCCC[n+]1c2ccccc2cc2ccccc21	-	-	.	42	.	-
O=C(CCl)N(c1ccc(Cl)cc1)c1c[nH]c2ccccc12	-	-	-	41	-	-
CCOc1ccccc1N1C(=O)c2ccc(S(=O)(=O)c3ccc(C(=O)O)cc3)cc2C1=O	-	-	.	-	.	.
CC(=NNC(=S)Nc1cccc(C)c1)c1ccccn1	-	.	.	-	.	-60
CC1(OC(=O)C2CCCC2)C(=O)C=C2C=C(c3ccsc3)N(CCc3c[nH]c4ccccc34)C=C2C1=O (stereo not given)	-	-	.	35	.	-
O=c1[nH][nH]c2c(N=Cc3ccccc3O)ccc(F)c12	-	.	.	38	.	-
Cc1ccccc1NC(=S)N/N=C/c1ccc(O)cc1O	-	-	.	-	.	-
Cc1nn(CCCC(=O)Nc2cccnc2)c(C)c1[N+](=O)[O-]	-	-	-	-	-	.
COc1ccc(N(C(=O)CCl)C(C(=O)NCCc2ccccc2)c2cccs2)cc1Cl (stereo not given)	-	-	-	-	-	-
COc1ccc2c(c1)c(=O)oc1c(C)c(OCc3cc(C(=O)O)oc3C)ccc12	-	-	-	79	-	-
CCC[n+]1c2ccccc2cc2ccccc21	-	-	.	37	.	-
CN(C(=O)Cn1c(=O)oc2ccccc21)C1CCCCC1	-	.	.	-	.	.
O=C(Nc1cccnc1)c1ccc2nc(-c3ccccc3)c(-c3ccccc3)nc2c1	-	-	-	-	-	.
SMILES	ATG4B inh	CTSL1 counter	Diaphorase inh	HKDC1 inh	Diaph act CS	HKDC1 act conf
O=c1c2ccccc2c(C=NC2CCN(Cc3ccccc3)CC2)c(O)n1Cc1ccc2c(c1)OCO2	.	-	-	.	-	.
CCCOc1ccc(/C=N/NC(=S)Nc2ccccc2[N+](=O)[O-])c(O)c1	-	-	-	-	-	-48
O=C1c2cccc3c(N4CCCCC4)ccc(c23)C(=O)N1CCO	-	-	-	-	-	.
Cc1nc2sc3c(NCc4ccco4)ncnc3c2c2c1COC(C)(C)C2	-	-	66	35	-	-
COC(=O)c1cc(=O)n(Cc2ccc(OC)cc2)c(=NCc2ccc(OC)cc2)s1	-	-	-	-	-	-
COc1ccc(C2=CC3=C(Br)C(=O)C(C)(OC(=O)c4ccco4)C(=O)C3=CO2)cc1 (stereo not given)	82	-	.	42	.	-
O=C1OC(Nc2ncccn2)c2ccccc21 (stereo not given)	-	-	-	-	-	.
